The source made the active and inactive calls. The calls are words filed in the database; no cut-off is given here.
Columns and labels:
[1] = Cell cycle arrest in human IGROV1 cells assessed as accumulation at G2/M phase at IC80 after 24 hrs by propidium iodide staining-based flow cytometry (reference value: 13.21%); type: functional; conditions: IGROV-1
How it was run: (§1)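 Cell-cycle distribution in IGROV-1 cells read by flow cytometry of propidium iodide–stained cells.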

IGROV-1 [2] = test: Antiproliferative activity against human IGROV1 cells assessed as growth inhibition after 72 hrs; type: functional, cell-based; conditions: IGROV-1, 72 h
How it was run: (§2)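 Log-phase cells seeded in duplicate in 6-well plates; drug added 24 h after seeding. Cells harvested 72 h after drug exposure and counted with a cell counter. IC50 = drug concentration giving 50% reduction in cell number versus untreated control.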

[3] = Antiproliferative activity against p53 defective cis-platinum-resistant human IGROV1/Pt1 cells assessed as growth inhibition after 72 hrs; type: functional, cell-based; conditions: IGROV-1/Pt1, 72 h; how it was run: as §2
cells = type: functional, cell-based; conditions: Homo sapiens, NCI-H460, 72 h
IGROV-1 [4] = test: Cell cycle arrest in human IGROV1 cells assessed as accumulation at S phase at IC80 after 24 hrs by propidium iodide staining-based flow cytometry (reference value: 36.81%); type: functional; how it was run: as §1
[5] = target: T1, Protein deacetylase HDAC6 (Homo sapiens, UniProt Q9UBN7); test: Inhibition of human HDAC6 using fluorogenic tetrapeptide RHKKAc as substrate
T1 sequence (Q9UBN7 whole entry): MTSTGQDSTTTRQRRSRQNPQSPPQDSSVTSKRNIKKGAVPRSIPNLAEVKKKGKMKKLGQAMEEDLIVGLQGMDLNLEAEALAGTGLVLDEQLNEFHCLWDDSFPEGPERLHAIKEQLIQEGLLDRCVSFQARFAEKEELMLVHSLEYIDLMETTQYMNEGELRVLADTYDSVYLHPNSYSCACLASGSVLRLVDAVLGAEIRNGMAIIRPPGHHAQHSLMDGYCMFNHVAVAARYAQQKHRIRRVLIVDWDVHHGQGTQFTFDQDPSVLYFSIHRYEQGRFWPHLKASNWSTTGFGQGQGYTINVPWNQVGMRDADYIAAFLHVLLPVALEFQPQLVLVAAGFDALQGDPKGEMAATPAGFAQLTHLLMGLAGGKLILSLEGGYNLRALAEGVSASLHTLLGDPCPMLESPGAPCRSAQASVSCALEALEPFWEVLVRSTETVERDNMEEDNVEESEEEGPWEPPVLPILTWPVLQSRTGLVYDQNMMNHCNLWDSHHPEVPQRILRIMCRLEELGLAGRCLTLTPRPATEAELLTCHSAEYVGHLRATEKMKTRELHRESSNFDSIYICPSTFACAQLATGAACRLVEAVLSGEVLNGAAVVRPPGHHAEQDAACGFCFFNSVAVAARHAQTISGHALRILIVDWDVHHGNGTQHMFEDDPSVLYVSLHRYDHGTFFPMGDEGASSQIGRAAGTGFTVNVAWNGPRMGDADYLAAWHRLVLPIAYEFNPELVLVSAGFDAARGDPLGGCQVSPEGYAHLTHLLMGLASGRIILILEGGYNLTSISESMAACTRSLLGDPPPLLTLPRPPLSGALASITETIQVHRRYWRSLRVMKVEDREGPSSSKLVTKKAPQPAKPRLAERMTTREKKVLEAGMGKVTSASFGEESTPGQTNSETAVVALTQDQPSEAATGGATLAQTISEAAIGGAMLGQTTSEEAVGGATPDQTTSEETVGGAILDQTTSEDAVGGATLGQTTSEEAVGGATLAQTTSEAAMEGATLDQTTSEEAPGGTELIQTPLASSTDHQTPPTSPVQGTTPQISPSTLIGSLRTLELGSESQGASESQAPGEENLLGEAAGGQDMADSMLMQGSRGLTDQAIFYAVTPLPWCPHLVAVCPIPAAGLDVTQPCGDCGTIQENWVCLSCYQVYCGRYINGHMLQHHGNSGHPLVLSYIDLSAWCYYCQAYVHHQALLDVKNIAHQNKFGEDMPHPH

IGROV-1 [6] = test: Cell cycle arrest in human IGROV1 cells assessed as accumulation at G1 phase at IC80 after 24 hrs by propidium iodide staining-based flow cytometry (reference value: 49.98%); type: functional; how it was run: as §1
[7] = target: T2, Protein deacetylase HDAC6 (Homo sapiens) (UniProt Q9UBN7); test: Inhibition of HDAC6 in human IGROV1 cells assessed as increase in tubulin acetylation at IC80 after 4 to 24 hrs by Western blot analysis; type: cell-based; conditions: IGROV-1
T2 sequence (whole entry): T1 sequence (Q9UBN7 whole entry)
How it was run: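 Cells treated with various concentrations of HDAC inhibitors, collected, lysed and analysed by Western blotting.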

Histone deacetylase 2 = Histone deacetylase 2 (Homo sapiens, UniProt Q92769); type: cell-based, HeLa
Histone deacetylase 7 = target: T3, Histone deacetylase 7 (Homo sapiens, UniProt Q8WUI4); test: Inhibition of human HDAC7 using fluorogenic tetrapeptide RHKKAc as substrate
T3 sequence (Q8WUI4 whole entry): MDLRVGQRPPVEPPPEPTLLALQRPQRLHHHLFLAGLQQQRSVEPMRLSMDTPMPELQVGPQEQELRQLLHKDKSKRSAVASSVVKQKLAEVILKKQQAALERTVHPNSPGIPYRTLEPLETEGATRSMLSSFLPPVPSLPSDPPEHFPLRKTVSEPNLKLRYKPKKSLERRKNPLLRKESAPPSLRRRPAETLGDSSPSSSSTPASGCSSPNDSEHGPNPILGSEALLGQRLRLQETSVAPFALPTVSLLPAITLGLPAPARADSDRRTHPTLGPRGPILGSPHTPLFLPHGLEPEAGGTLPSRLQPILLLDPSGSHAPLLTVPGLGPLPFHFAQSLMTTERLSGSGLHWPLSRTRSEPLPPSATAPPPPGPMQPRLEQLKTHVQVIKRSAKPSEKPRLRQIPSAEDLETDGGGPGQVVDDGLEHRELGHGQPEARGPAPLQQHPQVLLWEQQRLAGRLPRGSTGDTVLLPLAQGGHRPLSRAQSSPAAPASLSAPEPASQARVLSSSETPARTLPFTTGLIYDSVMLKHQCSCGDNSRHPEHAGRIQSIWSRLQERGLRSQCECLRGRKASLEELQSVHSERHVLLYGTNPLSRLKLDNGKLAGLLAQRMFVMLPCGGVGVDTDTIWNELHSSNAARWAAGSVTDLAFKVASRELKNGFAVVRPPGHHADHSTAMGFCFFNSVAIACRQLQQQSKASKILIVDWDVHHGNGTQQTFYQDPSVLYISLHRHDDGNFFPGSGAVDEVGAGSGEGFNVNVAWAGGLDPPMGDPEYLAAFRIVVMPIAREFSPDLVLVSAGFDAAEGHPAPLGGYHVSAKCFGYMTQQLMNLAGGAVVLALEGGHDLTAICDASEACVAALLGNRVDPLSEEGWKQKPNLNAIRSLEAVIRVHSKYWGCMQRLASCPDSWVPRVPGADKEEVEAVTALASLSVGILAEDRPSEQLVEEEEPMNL

Histone deacetylase 2, sequence (Q92769 whole entry): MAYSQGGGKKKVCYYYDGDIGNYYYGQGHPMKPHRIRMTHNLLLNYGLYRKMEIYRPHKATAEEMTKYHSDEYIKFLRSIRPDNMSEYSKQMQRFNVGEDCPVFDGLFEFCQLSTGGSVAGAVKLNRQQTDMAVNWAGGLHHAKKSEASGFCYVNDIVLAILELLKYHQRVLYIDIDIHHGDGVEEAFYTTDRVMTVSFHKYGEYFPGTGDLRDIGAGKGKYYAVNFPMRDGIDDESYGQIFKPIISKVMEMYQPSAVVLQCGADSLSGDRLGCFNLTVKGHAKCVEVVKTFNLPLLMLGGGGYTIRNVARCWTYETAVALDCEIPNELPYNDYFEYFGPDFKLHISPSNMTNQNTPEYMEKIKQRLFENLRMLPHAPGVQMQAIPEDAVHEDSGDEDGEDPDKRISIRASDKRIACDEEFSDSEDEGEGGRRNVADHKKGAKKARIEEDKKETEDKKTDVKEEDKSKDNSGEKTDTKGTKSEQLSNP

Row | IC50 (cells) [nM] | IC50 [5] [µM] | Activity [7] | IC50 (Histone deacetylase 2) [µM] | IC50 (Histone deacetylase 7) [µM] | SMILES | Activity [1] [%] | IC50 (IGROV-1 [2]) [nM] | IC50 [3] [nM] | Activity (IGROV-1 [4]) [%] | Activity (IGROV-1 [6]) [%]
1 | 1400 | 16.7 | inactive | > 10 |  | COc1ccc(-c2ccc(/C=C/C=C/C(=O)NO)cc2)cc1C12CC3CC(CC(C3)C1)C2 | 7.46 | 1300 | 2030 | 22.18 | 70.35
2 |  | 3.26 |  |  | > 100 | COc1ccc(-c2ccc(/C=C/C=C/C(=O)NO)cc2)cc1 |  |  |  |  | 

From ChEMBL document CHEMBL3232764, “Influence of the adamantyl moiety on the activity of biphenylacrylohydroxamic acid-based HDAC inhibitors” (Eur J Med Chem, 2014)
